Measured values taken from ChEMBL document CHEMBL1137730, “Synthesis and antiparasitic and antifungal evaluation of 2'-arylsubstituted-1H,1'H-[2,5']bisbenzimidazolyl-5-carboxamidines” (Eur J Med Chem, 2009).
Values after ≈ are worked out from the molar mass of the structure shown.

tested on: Trypanosoma cruzi; assay: Antiparasitic activity against Trypanosoma cruzi Tulahuen C4 containing lacz gene at 4.85 ug/ml; format: functional; conditions: Tulahen C4

| Structure (SMILES) | inhibition at 4.85 µg/mL [%] |
| --- | --- |
| COc1ccc(Oc2ccc(-c3nc4ccc(-c5nc6cc(C(=N)N)ccc6[nH]5)cc4[nH]3)cc2)cc1OC | ≤ 70 |
| COc1ccc(-c2nc3ccc(-c4nc5cc(C(=N)N)ccc5[nH]4)cc3[nH]2)cc1OC | ≤ 70 |
| COc1cc(-c2nc3ccc(-c4nc5cc(C(=N)N)ccc5[nH]4)cc3[nH]2)ccc1OCc1ccccc1 | ≤ 70 |
| N=C(N)c1ccc2[nH]c(-c3ccc4nc(-c5cc(F)ccc5Oc5ccc(Cl)cc5)[nH]c4c3)nc2c1 | ≤ 70 |
| N=C(N)c1ccc2[nH]c(-c3ccc4nc(-c5ccc(Oc6ccc(Cl)cc6)cc5)[nH]c4c3)nc2c1 | ≤ 70 |
| N=C(N)c1ccc2[nH]c(-c3ccc4nc(-c5cccc6ccccc56)[nH]c4c3)nc2c1 | ≤ 70 |
| COc1cc(OC)cc(-c2nc3ccc(-c4nc5cc(C(=N)N)ccc5[nH]4)cc3[nH]2)c1 | ≤ 70 |

tested on: Plasmodium falciparum; assay: Antiparasitic activity against Plasmodium falciparum K1; format: functional, organism-based; conditions: not given

| Structure (SMILES) | IC50 [µg/mL] |
| --- | --- |
| N=C(N)c1ccc2[nH]c(-c3ccc4nc(-c5ccc(O)cc5)[nH]c4c3)nc2c1 | 0.013 (≈ 0.0353 µM) |
| COc1ccc(Oc2ccc(-c3nc4ccc(-c5nc6cc(C(=N)N)ccc6[nH]5)cc4[nH]3)cc2)cc1OC | 0.015 (≈ 0.0297 µM) |
| COc1ccc(-c2nc3ccc(-c4nc5cc(C(=N)N)ccc5[nH]4)cc3[nH]2)cc1OC | 0.008 (≈ 0.0194 µM) |
| COc1cc(-c2nc3ccc(-c4nc5cc(C(=N)N)ccc5[nH]4)cc3[nH]2)ccc1OCc1ccccc1 | 0.023 (≈ 0.0471 µM) |
| N=C(N)c1ccc2[nH]c(-c3ccc4nc(-c5cc(F)ccc5Oc5ccc(Cl)cc5)[nH]c4c3)nc2c1 | 0.634 (≈ 1.28 µM) |
| N=C(N)c1ccc2[nH]c(-c3ccc4nc(-c5ccc(Oc6ccc(Cl)cc6)cc5)[nH]c4c3)nc2c1 | 0.028 (≈ 0.0585 µM) |
| N=C(N)c1ccc2[nH]c(-c3ccc4nc(-c5cccc6ccccc56)[nH]c4c3)nc2c1 | 0.016 (≈ 0.0398 µM) |
| COc1ccc(-c2nc3ccc(-c4nc5cc(C(=N)N)ccc5[nH]4)cc3[nH]2)cc1 | 0.015 (≈ 0.0392 µM) |
| COc1cc(OC)cc(-c2nc3ccc(-c4nc5cc(C(=N)N)ccc5[nH]4)cc3[nH]2)c1 | 0.017 (≈ 0.0412 µM) |

tested on: Trypanosoma brucei rhodesiense; assay: Antiparasitic activity against Trypanosoma brucei rhodesiense STIB900; format: functional, organism-based; conditions: not given

| Structure (SMILES) | IC50 [µg/mL] |
| --- | --- |
| N=C(N)c1ccc2[nH]c(-c3ccc4nc(-c5ccc(O)cc5)[nH]c4c3)nc2c1 | 0.017 (≈ 0.0461 µM) |
| COc1ccc(Oc2ccc(-c3nc4ccc(-c5nc6cc(C(=N)N)ccc6[nH]5)cc4[nH]3)cc2)cc1OC | 0.036 (≈ 0.0714 µM) |
| COc1ccc(-c2nc3ccc(-c4nc5cc(C(=N)N)ccc5[nH]4)cc3[nH]2)cc1OC | 0.06 (≈ 0.145 µM) |
| COc1cc(-c2nc3ccc(-c4nc5cc(C(=N)N)ccc5[nH]4)cc3[nH]2)ccc1OCc1ccccc1 | 0.57 (≈ 1.17 µM) |
| N=C(N)c1ccc2[nH]c(-c3ccc4nc(-c5ccc(Oc6ccc(Cl)cc6)cc5)[nH]c4c3)nc2c1 | 0.708 (≈ 1.48 µM) |
| N=C(N)c1ccc2[nH]c(-c3ccc4nc(-c5cccc6ccccc56)[nH]c4c3)nc2c1 | 0.48 (≈ 1.19 µM) |
| COc1ccc(-c2nc3ccc(-c4nc5cc(C(=N)N)ccc5[nH]4)cc3[nH]2)cc1 | 0.009 (≈ 0.0235 µM) |
| COc1cc(OC)cc(-c2nc3ccc(-c4nc5cc(C(=N)N)ccc5[nH]4)cc3[nH]2)c1 | 0.59 (≈ 1.43 µM) |
| Nc1nc(N)nc(Nc2ccc([As]3SCC(CO)S3)cc2)n1 (stereo not drawn) [MELARSOPROL] | 0.003 |

tested on: L6; assay: Cytotoxicity against rat L6 cells by alamar blue assay; format: cell-based; conditions: not given
Method in brief: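 Rat L-6 myoblasts in culture; viability read by Alamar Blue.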

| Structure (SMILES) | IC50 [µg/mL] |
| --- | --- |
| N=C(N)c1ccc2[nH]c(-c3ccc4nc(-c5ccc(O)cc5)[nH]c4c3)nc2c1 | 4.2 (≈ 11.4 µM) |
| COc1ccc(Oc2ccc(-c3nc4ccc(-c5nc6cc(C(=N)N)ccc6[nH]5)cc4[nH]3)cc2)cc1OC | 29.4 (≈ 58.3 µM) |
| COc1ccc(-c2nc3ccc(-c4nc5cc(C(=N)N)ccc5[nH]4)cc3[nH]2)cc1OC | > 90 |
| COc1cc(-c2nc3ccc(-c4nc5cc(C(=N)N)ccc5[nH]4)cc3[nH]2)ccc1OCc1ccccc1 | 19.8 (≈ 40.5 µM) |
| N=C(N)c1ccc2[nH]c(-c3ccc4nc(-c5cc(F)ccc5Oc5ccc(Cl)cc5)[nH]c4c3)nc2c1 | > 90 |
| N=C(N)c1ccc2[nH]c(-c3ccc4nc(-c5ccc(Oc6ccc(Cl)cc6)cc5)[nH]c4c3)nc2c1 | 46 (≈ 96 µM) |
| N=C(N)c1ccc2[nH]c(-c3ccc4nc(-c5cccc6ccccc56)[nH]c4c3)nc2c1 | 8.72 (≈ 21.7 µM) |
| COc1ccc(-c2nc3ccc(-c4nc5cc(C(=N)N)ccc5[nH]4)cc3[nH]2)cc1 | 10 (≈ 26.1 µM) |
| COc1cc(OC)cc(-c2nc3ccc(-c4nc5cc(C(=N)N)ccc5[nH]4)cc3[nH]2)c1 | 25.5 (≈ 61.8 µM) |

tested on: Candida albicans; assay: Antifungal activity against Candida albicans ATCC 10231 by macro-broth dilution method; format: functional; conditions: not given
Method in brief: (§1)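 Macro-broth (tube) dilution; compounds and reference drugs dissolved in water or 40% DMSO-water as 400 µg/mL stock, brought to 100 µg/mL in the first tube by 4-fold dilution with culture medium and fungal suspension. Result reported as MIC.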

| Structure (SMILES) | MIC [µg/mL] |
| --- | --- |
| N=C(N)c1ccc2[nH]c(-c3ccc4nc(-c5ccc(O)cc5)[nH]c4c3)nc2c1 | 0.78 (≈ 2.12 µM) |
| COc1ccc(Oc2ccc(-c3nc4ccc(-c5nc6cc(C(=N)N)ccc6[nH]5)cc4[nH]3)cc2)cc1OC | 3.12 (≈ 6.18 µM) |
| COc1ccc(-c2nc3ccc(-c4nc5cc(C(=N)N)ccc5[nH]4)cc3[nH]2)cc1OC | 25 (≈ 60.6 µM) |
| COc1cc(-c2nc3ccc(-c4nc5cc(C(=N)N)ccc5[nH]4)cc3[nH]2)ccc1OCc1ccccc1 | 25 (≈ 51.2 µM) |
| N=C(N)c1ccc2[nH]c(-c3ccc4nc(-c5cc(F)ccc5Oc5ccc(Cl)cc5)[nH]c4c3)nc2c1 | 50 (≈ 101 µM) |
| N=C(N)c1ccc2[nH]c(-c3ccc4nc(-c5ccc(Oc6ccc(Cl)cc6)cc5)[nH]c4c3)nc2c1 | 25 (≈ 52.2 µM) |
| N=C(N)c1ccc2[nH]c(-c3ccc4nc(-c5cccc6ccccc56)[nH]c4c3)nc2c1 | 0.78 (≈ 1.94 µM) |
| COc1ccc(-c2nc3ccc(-c4nc5cc(C(=N)N)ccc5[nH]4)cc3[nH]2)cc1 | > 100 |
| COc1cc(OC)cc(-c2nc3ccc(-c4nc5cc(C(=N)N)ccc5[nH]4)cc3[nH]2)c1 | 50 (≈ 121 µM) |
| OC(Cn1cncn1)(Cn1cncn1)c1ccc(F)cc1F [FLUCONAZOLE] | 0.78 (≈ 2.55 µM) |

tested on: Trypanosoma cruzi; assay: Antiparasitic activity against Trypanosoma cruzi Tulahuen C4 containing lacz gene at 0.81 ug/ml; format: functional; conditions: Tulahen C4

| Structure (SMILES) | inhibition at 0.81 µg/mL [%] |
| --- | --- |
| COc1ccc(Oc2ccc(-c3nc4ccc(-c5nc6cc(C(=N)N)ccc6[nH]5)cc4[nH]3)cc2)cc1OC | ≤ 50 |
| COc1ccc(-c2nc3ccc(-c4nc5cc(C(=N)N)ccc5[nH]4)cc3[nH]2)cc1OC | ≤ 50 |
| COc1cc(-c2nc3ccc(-c4nc5cc(C(=N)N)ccc5[nH]4)cc3[nH]2)ccc1OCc1ccccc1 | ≤ 50 |
| N=C(N)c1ccc2[nH]c(-c3ccc4nc(-c5cc(F)ccc5Oc5ccc(Cl)cc5)[nH]c4c3)nc2c1 | ≤ 50 |
| N=C(N)c1ccc2[nH]c(-c3ccc4nc(-c5ccc(Oc6ccc(Cl)cc6)cc5)[nH]c4c3)nc2c1 | ≤ 50 |
| N=C(N)c1ccc2[nH]c(-c3ccc4nc(-c5cccc6ccccc56)[nH]c4c3)nc2c1 | ≤ 50 |
| COc1cc(OC)cc(-c2nc3ccc(-c4nc5cc(C(=N)N)ccc5[nH]4)cc3[nH]2)c1 | ≤ 50 |

tested on: Leishmania donovani; assay: Antiparasitic activity against Leishmania donovani MHOM-ET/67/L82 at 4.85 ug/ml; format: functional; conditions: not given

| Structure (SMILES) | inhibition at 4.85 µg/mL [%] |
| --- | --- |
| COc1ccc(Oc2ccc(-c3nc4ccc(-c5nc6cc(C(=N)N)ccc6[nH]5)cc4[nH]3)cc2)cc1OC | ≤ 70 |
| COc1ccc(-c2nc3ccc(-c4nc5cc(C(=N)N)ccc5[nH]4)cc3[nH]2)cc1OC | ≤ 70 |
| COc1cc(-c2nc3ccc(-c4nc5cc(C(=N)N)ccc5[nH]4)cc3[nH]2)ccc1OCc1ccccc1 | ≤ 70 |
| N=C(N)c1ccc2[nH]c(-c3ccc4nc(-c5cc(F)ccc5Oc5ccc(Cl)cc5)[nH]c4c3)nc2c1 | ≤ 70 |
| N=C(N)c1ccc2[nH]c(-c3ccc4nc(-c5ccc(Oc6ccc(Cl)cc6)cc5)[nH]c4c3)nc2c1 | ≤ 70 |
| N=C(N)c1ccc2[nH]c(-c3ccc4nc(-c5cccc6ccccc56)[nH]c4c3)nc2c1 | ≤ 70 |
| COc1cc(OC)cc(-c2nc3ccc(-c4nc5cc(C(=N)N)ccc5[nH]4)cc3[nH]2)c1 | ≤ 70 |

tested on: Leishmania donovani; assay: Antiparasitic activity against Leishmania donovani MHOM-ET/67/L82 at 0.81 ug/ml; format: functional; conditions: not given

| Structure (SMILES) | inhibition at 0.81 µg/mL [%] |
| --- | --- |
| COc1ccc(Oc2ccc(-c3nc4ccc(-c5nc6cc(C(=N)N)ccc6[nH]5)cc4[nH]3)cc2)cc1OC | ≤ 50 |
| COc1ccc(-c2nc3ccc(-c4nc5cc(C(=N)N)ccc5[nH]4)cc3[nH]2)cc1OC | ≤ 50 |
| COc1cc(-c2nc3ccc(-c4nc5cc(C(=N)N)ccc5[nH]4)cc3[nH]2)ccc1OCc1ccccc1 | ≤ 50 |
| N=C(N)c1ccc2[nH]c(-c3ccc4nc(-c5cc(F)ccc5Oc5ccc(Cl)cc5)[nH]c4c3)nc2c1 | ≤ 50 |
| N=C(N)c1ccc2[nH]c(-c3ccc4nc(-c5ccc(Oc6ccc(Cl)cc6)cc5)[nH]c4c3)nc2c1 | ≤ 50 |
| N=C(N)c1ccc2[nH]c(-c3ccc4nc(-c5cccc6ccccc56)[nH]c4c3)nc2c1 | ≤ 50 |
| COc1cc(OC)cc(-c2nc3ccc(-c4nc5cc(C(=N)N)ccc5[nH]4)cc3[nH]2)c1 | ≤ 50 |

tested on: Pichia kudriavzevii; assay: Antifungal activity against Candida krusei ATCC 6258 by macro-broth dilution method; format: functional; conditions: not given; method in brief: as §1

| Structure (SMILES) | MIC [µg/mL] |
| --- | --- |
| COc1ccc(Oc2ccc(-c3nc4ccc(-c5nc6cc(C(=N)N)ccc6[nH]5)cc4[nH]3)cc2)cc1OC | 6.25 (≈ 12.4 µM) |
| COc1ccc(-c2nc3ccc(-c4nc5cc(C(=N)N)ccc5[nH]4)cc3[nH]2)cc1OC | 25 (≈ 60.6 µM) |
| COc1cc(-c2nc3ccc(-c4nc5cc(C(=N)N)ccc5[nH]4)cc3[nH]2)ccc1OCc1ccccc1 | 50 (≈ 102 µM) |
| N=C(N)c1ccc2[nH]c(-c3ccc4nc(-c5cc(F)ccc5Oc5ccc(Cl)cc5)[nH]c4c3)nc2c1 | 50 (≈ 101 µM) |
| N=C(N)c1ccc2[nH]c(-c3ccc4nc(-c5ccc(Oc6ccc(Cl)cc6)cc5)[nH]c4c3)nc2c1 | 25 (≈ 52.2 µM) |
| N=C(N)c1ccc2[nH]c(-c3ccc4nc(-c5cccc6ccccc56)[nH]c4c3)nc2c1 | 12.5 (≈ 31.1 µM) |
| COc1cc(OC)cc(-c2nc3ccc(-c4nc5cc(C(=N)N)ccc5[nH]4)cc3[nH]2)c1 | 50 (≈ 121 µM) |
| OC(Cn1cncn1)(Cn1cncn1)c1ccc(F)cc1F [FLUCONAZOLE] | 25 (≈ 81.6 µM) |
